NF-kB neuron act: NF-kB expression increase, human neuronal cells; NF-kB reporter expression; stronger effect = higher value; fold change at 12.5 µM; 1.6% of 190,000 active; AID 1239; in the data active = fold change above about 3.3
APP 5'UTR act: activates APP 5'UTR luciferase reporter; SH-SY5Y APP 5'UTR luciferase reporter, luminescence; zero percent = DMSO vehicle wells; activation, % at 2 µM; 1% of 190,000 active;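 active = activation above a set limit, based on mean plus 3 SD of controls, cut at about 140% in these data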
FLuc inh counter: inhibits firefly luciferase, flagging false hits in luciferase inhibition screens; P08659; ATPLite firefly luciferase biochemical luminescence, 10 min; inhibition, % at 10 µM; 1.5% of 200,000 active; AID 1006;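 active = inhibition above about 50% when tested at 10 µM, limit read from the data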
Target sequence (P08659 whole entry, looked up): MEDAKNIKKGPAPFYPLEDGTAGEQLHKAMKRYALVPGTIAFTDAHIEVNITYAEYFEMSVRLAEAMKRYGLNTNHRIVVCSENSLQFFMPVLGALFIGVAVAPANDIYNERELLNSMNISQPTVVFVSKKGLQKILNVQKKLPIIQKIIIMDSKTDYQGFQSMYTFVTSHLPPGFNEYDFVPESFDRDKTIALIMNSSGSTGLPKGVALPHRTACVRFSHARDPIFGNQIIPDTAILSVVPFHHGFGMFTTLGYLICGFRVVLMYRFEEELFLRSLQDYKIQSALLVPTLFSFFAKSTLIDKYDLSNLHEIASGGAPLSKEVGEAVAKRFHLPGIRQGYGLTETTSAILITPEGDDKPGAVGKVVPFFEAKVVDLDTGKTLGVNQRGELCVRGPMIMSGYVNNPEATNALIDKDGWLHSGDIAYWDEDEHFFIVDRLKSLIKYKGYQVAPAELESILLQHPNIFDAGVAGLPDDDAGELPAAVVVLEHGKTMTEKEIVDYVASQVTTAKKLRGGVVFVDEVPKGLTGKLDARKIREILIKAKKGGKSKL
STAT1 activator: STAT1 signaling activation. NIH 3T3 STAT1-luciferase reporter, IFN-gamma, luminescence; 100% = IFN-gamma alone, no compound. activation (% of control), % at 5.5 µM. 2.6% of 200,000 active. AID 932;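 active = activation above the screen-wide mean activation plus 3 SD, cut at about 130% in these data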
SDO1 yeast rescue: sdo1-depleted yeast growth rescue | z-score at 10 µM | 0.21% of 140,000 active | S. cerevisiae sdo1-depleted JHY4D growth rescue, OD600 30 h; stronger effect = higher value; pdr5 snq2 efflux-pump mutant strain;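 active = z-score above 3 at both the 24 hr and the 30 hr optical density reads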
FLuc stim CS: firefly luciferase counter-screen for stimulation assays; P08659; 200,000 tested, under 10 active; ATPlite luciferase biochemical, luminescence, 10 min; 0 = ATP-free wells, 1 = DMSO control; activation factor at 10 µM;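 active = luciferase activation factor, scaled between plate controls, of at least 2 with compound at 10 µM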
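Material: Luciferase/luciferin reagent mix; Doses: test compounds dosed from 2 mM stocks in 100% DMSO; Schedule: 10 min incubation after luciferase reagent addition, room temperature; Measured by: luminescence from luciferase reaction; Read-out: luminescence gain marking luciferase activators.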
Large screens that a line does not name were inactive. Sampled rows, rich in hits. Any-hit rate of the full collection: about 4.3%.

Oc1ccc(/C=C/c2ccc3ccccc3n2)cc1	FLuc inh counter 86 (no result: SDO1 yeast rescue)
Cc1cc(NC(=O)c2cccs2)ncc1NC(=O)c1cccc(F)c1	none (no result: SDO1 yeast rescue)
c1ccc(-c2nnc(NC3=NCCC3)o2)cc1	FLuc inh counter 66 (no result: SDO1 yeast rescue)
CC1CCC/C(=C\Nc2ccc(O)cc2)C1=O (stereo unspecified)	STAT1 activator 136
COc1ccc(OCC(=O)NNC(=O)c2ccccn2)cc1	none
Cc1ccc(-c2nc3ccsc3c(=O)[nH]2)cc1	APP 5'UTR act 198.5, FLuc inh counter 74.8 (no result: SDO1 yeast rescue)
O=C(c1ccc(CSc2nc3ccncc3[nH]2)cc1)N1CCN(c2cccc(Cl)c2)CC1	none
O=C(CSCC(=O)N1CCCc2ccccc21)Nc1nc(-c2ccccc2)cs1	none
COCCOC(=O)c1[nH]c2c(c1C)C(=O)CC(c1ccccc1)C2 (stereo unspecified)	NF-kB neuron act 3.8
c1ccc(-c2cn3c(n2)-c2ccccc2C3)cc1	NF-kB neuron act 3.9, APP 5'UTR act 152, FLuc inh counter 87
CC(C)(O)c1cc(=O)sc2nc3ccccc3n12	NF-kB neuron act 3.59, STAT1 activator 133.8
O=C(NCc1ccccc1)c1nc2ccccc2s1	none (no result: SDO1 yeast rescue)
Cc1sc2ncn(CC(=O)OC(C)C)c(=O)c2c1C	none
O=C(CSc1nc(C2CCCCC2)nc2ccccc12)N1CCCC1	none (no result: SDO1 yeast rescue)
CC1Oc2ccccc2C=C1/C=N/NC(=O)c1ccccc1 (stereo unspecified)	STAT1 activator 133.1
Cn1nc(OC(=O)Nc2cccc(Cl)c2)cc1C(F)(F)F	none
C=CCSc1nn2c(=O)c3ccccc3nc2s1	STAT1 activator 133.7
CCOC(=O)N1C=CC(C)=C[C@@H]2[C@@H](N3C(=O)c4ccccc4C3=O)C(=O)N21	none
CCn1c(C)nc2cc(C(=O)N/N=C/c3ccc(O)cc3)ccc21	none
O=C(Nc1ccc(CSc2ccccc2)cc1)c1ccccc1	none (no result: SDO1 yeast rescue)
COc1ccc(C(=O)NCc2nnc(SCC(=O)Nc3nc4ccccc4s3)o2)cc1OC	none
Cc1cc(Oc2ccc(=O)n(C)n2)nc(SCc2ccccc2)n1	none (no result: SDO1 yeast rescue)
CC(=Nc1cccc(O)c1)c1sc2ccccc2c1O	NF-kB neuron act 10.2, APP 5'UTR act 161.2, FLuc inh counter 53.4
CCC/C=N/NC(=O)c1cccc(Br)c1	none (no result: SDO1 yeast rescue)
Cc1ccccc1CSCC(=O)NCCSc1ccccn1	none (no result: SDO1 yeast rescue)
CC(=O)c1cnn(-c2nc3c(C)cccc3s2)c1C	NF-kB neuron act 3.9
Cc1ccc(S(=O)(=O)N2CCOCC2)cc1NC(=O)COC(=O)CNC(=O)c1ccc(C(C)(C)C)cc1	FLuc inh counter 81
CN1CCc2c(C#N)c(N3CCCCC3)nc(NCc3ccccc3)c2C1	none
CCOCCCNc1ccc(-c2ccccc2)nn1	STAT1 activator 140.2
Cc1cc(C(=O)CSc2ccc(F)cc2)cc(C)c1OC(=S)N(C)C	APP 5'UTR act 160
COC(=O)c1ccc(NC(=O)C(=O)c2cccn2C)cc1	NF-kB neuron act 8.4, FLuc inh counter 84 (no result: SDO1 yeast rescue)
COc1cc(OC)cc(C(=O)NCC(=O)OCc2nc3ccccc3s2)c1	APP 5'UTR act 139.5, STAT1 activator 145.4 (no result: SDO1 yeast rescue)
CC(NC(=O)c1cc(S(=O)(=O)N(C)C)ccc1N1CCCC1)C1CC2CCC1C2 (stereo unspecified)	none (no result: SDO1 yeast rescue)
O=c1n(-c2ccc(Br)cc2)cnn1-c1ncccc1[N+](=O)[O-]	STAT1 activator 130.5 (no result: SDO1 yeast rescue)
CC(=O)c1ccc(N2CCN(Cc3nc(Cc4ccccc4)no3)CC2)cc1	none (no result: SDO1 yeast rescue)
COc1ccccc1C1=NC(c2ccc(F)cc2)N=C1C (stereo unspecified)	STAT1 activator 131.3 (no result: SDO1 yeast rescue)
CCOC(=O)c1sc(=NC(=O)CCSc2ccccc2)n(C)c1C	STAT1 activator 136.1 (no result: SDO1 yeast rescue)
O=C(O/N=C1\CCCc2ccccc21)C1CC1	none (no result: SDO1 yeast rescue)

Screening data from PubChem BioAssay.
